For eight compounds, Ki50, Activity and inhibition results are on record in ChEMBL document CHEMBL4184191, “Immunoproteasome inhibition and bioactivity of thiasyrbactins” (2018).

Activity calls are given as the source filed them. The rule behind the calls is not given here.

Experiment [1] has as its target T1, Proteasome component C5 (Homo sapiens) (UniProt P20618).
T1 sequence (whole entry): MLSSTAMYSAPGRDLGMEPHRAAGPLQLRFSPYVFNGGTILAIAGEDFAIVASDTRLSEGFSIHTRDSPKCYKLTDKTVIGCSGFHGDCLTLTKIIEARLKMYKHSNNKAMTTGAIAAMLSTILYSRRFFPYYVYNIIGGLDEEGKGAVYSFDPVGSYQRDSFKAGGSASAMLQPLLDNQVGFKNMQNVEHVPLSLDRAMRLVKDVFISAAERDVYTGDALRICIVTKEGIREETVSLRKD
Put plainly: Inhibition of 20s constitutive proteasome caspase-like activity in human erythrocytes using […] as substrate pretreated for 2 hrs followed by substrate addition measured after 10 mins by luminescence assay. In kind it is cell-based. The procedure, abridged:
(§1)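 Purified human 20S proteasome was used: constitutive enzyme from erythrocytes, immunoproteasome from PBMCs, each at 2.2 ng/µl. It was preincubated with inhibitor (0 to 10 µM) in 10 mM HEPES pH 7.3 for 2 h at 37 °C. An equal volume of luminogenic substrate was then added ([…], […], Suc-LLVY-Glo for β5), and luminescence was read 10 min later. Runs were in triplicate, and Ki-50 values were fitted and averaged.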

In experiment [2] the target is Proteasome Macropain subunit (Homo sapiens) (UniProt P49721). In words: Inhibition of 20s constitutive proteasome trypsin-like activity in human erythrocytes using […] as substrate pretreated for 2 hrs followed by substrate addition measured after 10 mins by luminescence assay. In kind it is cell-based. The procedure, abridged: as §1
Chain of Proteasome Macropain subunit (Homo sapiens) (P49721 whole entry): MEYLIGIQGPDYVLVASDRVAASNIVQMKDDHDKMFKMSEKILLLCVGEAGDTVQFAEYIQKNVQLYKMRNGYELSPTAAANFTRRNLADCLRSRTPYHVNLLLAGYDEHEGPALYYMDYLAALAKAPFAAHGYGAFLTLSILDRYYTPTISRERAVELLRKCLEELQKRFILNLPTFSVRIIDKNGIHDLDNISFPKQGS
In experiment [3] the target is T1, Proteasome component C5 (Homo sapiens). In words: Inhibition of immunoproteasome caspase-like activity in human […] using […] as substrate pretreated for 2 hrs followed by substrate addition measured after 10 mins by luminescence assay. In kind it is cell-based. The procedure, abridged:
as §1

Experiment [4] has as its target T2, Proteasome Macropain subunit MB1 (Homo sapiens) (UniProt P28074).
T2 sequence (whole entry): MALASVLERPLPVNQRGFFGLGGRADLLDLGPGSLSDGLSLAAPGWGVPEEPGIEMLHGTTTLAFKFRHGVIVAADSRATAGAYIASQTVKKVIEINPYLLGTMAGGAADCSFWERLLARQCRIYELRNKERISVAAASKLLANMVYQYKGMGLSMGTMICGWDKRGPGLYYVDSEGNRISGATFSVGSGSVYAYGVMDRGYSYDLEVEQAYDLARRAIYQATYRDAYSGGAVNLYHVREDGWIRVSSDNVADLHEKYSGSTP
In words: Stimulation of immunoproteasome chymotrypsin-like activity in human […] at 1 uM using Suc-LLVY-Glo as substrate pretreated for 2 hrs followed by substrate addition measured after 10 mins by luminescence assay. In kind it is cell-based.

Experiment [5] concerns the target Proteasome Macropain subunit (Homo sapiens) (UniProt P49721). In words: Inhibition of immunoproteasome trypsin-like activity in human […] using […] as substrate pretreated for 2 hrs followed by substrate addition measured after 10 mins by luminescence assay. In kind it is cell-based. The procedure, abridged: as §1
Experiment [6] has as its target T2, Proteasome Macropain subunit MB1 (Homo sapiens). Put plainly: Inhibition of immunoproteasome chymotrypsin-like activity in human […] using Suc-LLVY-Glo as substrate pretreated for 2 hrs followed by substrate addition measured after 10 mins by luminescence assay. In kind it is cell-based. The procedure, abridged:
as §1

For experiment [7], the species on record is Homo sapiens. Put plainly: Cytotoxicity against human MYCN2 cells assessed as reduction in cell viability after 24 hrs […]. In kind it is functional, cell-based.
The species entered for experiment [8] is Homo sapiens. Put plainly: Cytotoxicity against human SK-N-BE(2)C cells assessed as reduction in cell viability after 24 hrs […]. In kind it is functional, cell-based.
Experiment [9] deals with SK-N-SH. In words: Cytotoxicity against human SK-N-SH cells assessed as reduction in cell viability after 24 hrs […]. In kind it is functional, cell-based.
Experiment [10] deals with T2, Proteasome Macropain subunit MB1 (Homo sapiens). In words: Inhibition of 20s constitutive proteasome chymotrypsin-like activity in human erythrocytes using Suc-LLVY-Glo as substrate pretreated for 2 hrs followed by substrate addition measured after 10 mins by luminescence assay. In kind it is cell-based. In short, it runs like this: as §1
Experiment [11] is described as follows: Cytotoxicity against human MYCN2 cells assessed as reduction in cell viability at 0.01 to 1 uM after 24 hrs […]. In kind it is functional.
The test system of experiment [12] is SK-N-SH. Put plainly: Cytotoxicity against human SK-N-SH cells assessed as reduction in cell viability at 0.01 to 1 uM after 24 hrs […]. In kind it is functional.
Experiment [13] relates to SK-N-SH. In words: Cytotoxicity against human SK-N-SH cells assessed as reduction in cell viability at 0.1 to 1 uM after 24 hrs […]. In kind it is functional, cell-based.
For experiment [14], the species on record is Homo sapiens. Put plainly: Cytotoxicity against human MYCN2 cells assessed as reduction in cell viability at 0.1 to 1 uM after 24 hrs by […] assay. In kind it is functional, cell-based. The procedure, abridged: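 Human neuroblastoma cells were plated overnight in RPMI with 10% heat-inactivated FBS, penicillin (100 U/ml) and streptomycin (100 µg/ml), at 37 C and 5% CO₂. They were exposed to inhibitor at 0.01, 0.1 and 1 µM for 24 h. Viability was read with MTS reagent as absorbance at 490 nm. Two independent experiments were run, each in triplicate wells (n=6), and results are expressed relative to untreated control cells.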

`CC(C)Cc1ccc([C@H](C)C(=O)N[C@H](C(=O)N[C@H]2CSCCNC(=O)/C=C/[C@H](C)NC2=O)C(C)C)cc1`: the Ki50 is greater than 10 µM in experiment [1]; 1.07 µM in [2]; greater than 10 µM in experiment [3]; 0.74 µM in [5]; greater than 10 µM in experiment [6]. For the same compound, the result in [4] was Active.
With `CC(C)[C@H](NC(=O)c1cnccn1)C(=O)N[C@H]1CSCCNC(=O)/C=C/[C@H](C)NC1=O`, the Ki50 in experiment [1] is greater than 10 µM; in experiment [2] it was 0.92 µM; in experiment [3], greater than 10 µM; in experiment [5] it was 0.75 µM; in experiment [6], greater than 10 µM. Moreover, the outcome in experiment [4] was Active.
As to `COc1ccc(C[C@H](NC(=O)[C@H](C)NC(=O)CN2CCOCC2)C(=O)N[C@@H](Cc2ccccc2)C(=O)[C@]2(C)CO2)cc1`, the figures for the Ki50 in experiment [1], in experiment [3] and in [6] were 2.07 µM, 1.32 µM and 0.11 µM, respectively.
As for `CCCCCCCCCCCCNC(=O)N[C@H](C(=O)N[C@H]1C[S+]([O-])CCNC(=O)/C=C/[C@H](C)NC1=O)C(C)C` (some centres undefined), the inhibition result in [1], in experiment [2], in experiment [3], in [10], in experiment [5] and in experiment [6] was “inactive” in each case. Moreover, the outcome in the experiment filed under Homo sapiens [7], in the experiment filed under Homo sapiens [8] and in the experiment with SK-N-SH [9] was inactive.
Take `CCCCCCCCCCCCNC(=O)N[C@H](C(=O)N[C@H]1CSCCNC(=O)/C=C/[C@H](C)NC1=O)C(C)C`: the Ki50 was greater than 10 µM in experiment [1]; 1.76 µM in experiment [2]; greater than 10 µM in experiment [3]; 1.39 µM in experiment [5]; greater than 10 µM in [6]. Also, the Activity (in [11]; in the experiment with SK-N-SH [12]) was 30 - 50% in each case.
`C[C@H]1/C=C/C(=O)NCC[S+]([O-])C[C@H](NC(=O)c2cnccn2)C(=O)N1` (some centres undefined): the inhibition entry in experiment [1], in [2], in experiment [3], in experiment [10], in experiment [5] and in [6] was “inactive” throughout. Besides, the result in the experiment filed under Homo sapiens [7], in the experiment listed under Homo sapiens [8] and in the experiment with SK-N-SH [9] was inactive.
As for `CC(C)C[C@H](NC(=O)[C@H](Cc1ccccc1)NC(=O)c1cnccn1)B(O)O`, the results for the Ki50 in experiment [1], in experiment [3] and in [6] were 0.02 µM, 0.03 µM and 0.01 µM, respectively. Further, the result with SK-N-SH [13] and in the experiment listed under Homo sapiens [14] was Active.
On to `C[C@H]1/C=C/C(=O)NCCSC[C@H](NC(=O)c2cnccn2)C(=O)N1`, for which the inhibition result in experiment [1], in experiment [2], in [3], in experiment [10], in experiment [5] and in experiment [6] was “inactive” each time. For the same compound, the outcome in the experiment listed under Homo sapiens [7], in the experiment filed under Homo sapiens [8] and with SK-N-SH [9] was inactive.
